Converted amounts (≈) assume the structure as drawn.
Legend:
Bacillus subtilis = assay: Antibacterial activity against Bacillus subtilis NCTC 10400 at 5 mg after 24 hrs by agar well diffusion assay; assay type: functional; settings: NCTC 10400, 24 h, read-out: DIZ
In short: (§1)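 Agar well diffusion. 100 µL inoculum (1×10⁸ CFU/mL bacteria, 1×10⁶ CFU/mL yeast) spread on nutrient agar (bacteria) or Sabouraud dextrose agar (fungi). 10 mm wells loaded with 100 µL of 5 mg/mL compound in DMSO. DMSO as negative control. Erythromycin (bacteria) or […] (fungi) at 5 mg/ml as standards. Plates incubated 24 h at 37 °C. Inhibition zone diameter (mm) measured, mean of triplicate.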

Pseudomonas aeruginosa [1] = assay: Antibacterial activity against Pseudomonas aeruginosa ATCC 25619 at 5 mg after 24 hrs by agar well diffusion assay; assay type: functional; settings: ATCC 25619, 24 h, read-out: DIZ; in short: as §1
Escherichia coli = assay: Antibacterial activity against Escherichia coli ATCC 10536 at 5 mg after 24 hrs by agar well diffusion assay; assay type: functional; settings: ATCC 10536, 24 h, read-out: DIZ; in short: as §1
Hepatovirus A = assay: Antiviral activity against Hepatitis A virus infected in African green monkey Vero cells by plaque formation assay; assay type: functional; parameters: concentration or dose not given beside the values
[2] = Cytotoxicity against human PC3 cells assessed as decrease in cell viability after 48 hrs by SRB assay; assay type: functional, cell-based; settings: pc-3
In short: (§2)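 SRB assay. Cells seeded at 10⁴ per well and allowed to attach for 24 h. Exposed to 0, 5, 12.5, 25 and 50 µg/mL, triplicate wells per dose, for 48 h at 37 °C in 5% CO₂. Cells fixed and SRB-stained; excess dye removed with acetic acid, bound dye recovered in Tris-EDTA and read on an ELISA reader. IC50 read from the surviving-fraction curve.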

Candida albicans [3] = assay: Antifungal activity against Candida albicans IMRU 3669 after 24 hrs by two-fold serial dilution method; assay type: functional; settings: IMRU 3669, 24 h
In short: (§3)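 Two-fold serial dilutions of DMSO stock in adjusted Mueller-Hinton broth, final 100 to 0.78 µg/ml. Bacteria pre-grown in nutrient broth, fungi in malt extract broth (48 h). Each 5 ml tube given 0.1 ml inoculum (1×10⁸ CFU/ml bacteria, 1×10⁶ CFU/ml fungi), incubated 37 °C 24 h. MIC taken as lowest concentration with no growth; triplicate, averaged.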

Pseudomonas aeruginosa [4] = assay: Antibacterial activity against Pseudomonas aeruginosa ATCC 25619 after 24 hrs by two-fold serial dilution method; assay type: functional; settings: ATCC 25619, 24 h; in short: as §3
Micrococcus luteus [5] = assay: Antibacterial activity against Sarcina lutea after 24 hrs by two-fold serial dilution method; assay type: functional; in short: as §3
Bacillus pumilus [6] = assay: Antibacterial activity against Bacillus pumilus after 24 hrs by two-fold serial dilution method; assay type: functional; in short: as §3
Coxsackievirus B4 = assay: Antiviral activity against human Coxsackie virus B4 infected in African green monkey Vero cells by plaque formation assay; assay type: functional; parameters: concentration or dose not given beside the values
Human alphaherpesvirus 1 = assay: Antiviral activity against HSV1 infected in African green monkey Vero cells by plaque formation assay; assay type: functional; parameters: concentration or dose not given beside the values
Candida albicans [7] = assay: Antifungal activity against Candida albicans IMRU 3669 at 5 mg after 24 hrs by agar well diffusion assay; assay type: functional; settings: IMRU 3669, 24 h, read-out: DIZ; in short: as §1
Micrococcus luteus [8] = assay: Antibacterial activity against Micrococcus luteus ATCC 10240 after 24 hrs by two-fold serial dilution method; assay type: functional; settings: ATCC 10240, 24 h; in short: as §3
[9] = Antifungal activity against Penicillium chrysogenum at 5 mg after 24 hrs by agar well diffusion assay; assay type: functional; in short: as §1
[10] = Cytotoxicity against human MCF7 cells assessed as decrease in cell viability after 48 hrs by SRB assay; assay type: functional, cell-based; parameters: unit not given here; in short: as §2
Bacillus pumilus [11] = assay: Antibacterial activity against Bacillus pumilus at 5 mg after 24 hrs by agar well diffusion assay; assay type: functional; settings: read-out: DIZ; in short: as §1
[12] = Cytotoxicity against human HCT116 cells assessed as decrease in cell viability after 48 hrs by SRB assay; assay type: functional, cell-based; settings: hct-116; in short: as §2
[13] = Cytotoxicity against human HepG2 cells assessed as decrease in cell viability after 48 hrs by SRB assay; assay type: functional, cell-based; in short: as §2
Micrococcus luteus [14] = assay: Antibacterial activity against Sarcina lutea at 5 mg after 24 hrs by agar well diffusion assay; assay type: functional; settings: read-out: DIZ; in short: as §1
Aspergillus niger = assay: Antifungal activity against Aspergillus niger at 5 mg after 24 hrs by agar well diffusion assay; assay type: functional; settings: read-out: DIZ; in short: as §1
Micrococcus luteus [15] = assay: Antibacterial activity against Micrococcus luteus ATCC 10240 at 5 mg after 24 hrs by agar well diffusion assay; assay type: functional; settings: ATCC 10240, 24 h, read-out: DIZ; in short: as §1

| Structure (SMILES) | zone of inhibition at 5000 µg/disc (Bacillus subtilis) [mm] | zone of inhibition at 5000 µg/disc (Pseudomonas aeruginosa [1]) [mm] | zone of inhibition at 5000 µg/disc (Escherichia coli) [mm] | Activity (Hepatovirus A) [%] | IC50 [2] [µg] | MIC (Candida albicans [3]) [µg/mL] | MIC (Pseudomonas aeruginosa [4]) [µg/mL] | MIC (Micrococcus luteus [5]) [µg/mL] | MIC (Bacillus pumilus [6]) [µg/mL] | Activity (Coxsackievirus B4) [%] | Activity (Human alphaherpesvirus 1) [%] | zone of inhibition at 5000 µg/disc (Candida albicans [7]) [mm] | MIC (Micrococcus luteus [8]) [µg/mL] | inhibition zone (IZ) [9] [mm] | IC50 [10] | zone of inhibition at 5000 µg/disc (Bacillus pumilus [11]) [mm] | IC50 [12] [µg] | IC50 [13] [µg] | zone of inhibition at 5000 µg/disc (Micrococcus luteus [14]) [mm] | zone of inhibition at 5000 µg/disc (Aspergillus niger) [mm] | also measured |
| --- | --- | --- | --- | --- | --- | --- | --- | --- | --- | --- | --- | --- | --- | --- | --- | --- | --- | --- | --- | --- | --- |
| Cc1ccc(F)cc1N1C(=N)C(=S)N(c2cc(Cl)cc(Cl)c2)C1=O | 20 | 22 | 18 | 20.6 | 0.064 | 6.25 (≈ 16.4 µM) | 3.12 (≈ 8.16 µM) | 3.12 (≈ 8.16 µM) | 6.25 (≈ 16.4 µM) | 31.1 | 45.3 | 18 | 6.25 (≈ 16.4 µM) | 21 | 0.011 | 21 | 0.034 | 0.05 | 24 | 22 | zone of inhibition at 5000 µg/disc (Micrococcus luteus [15]): 20 mm |
| CSc1ccc(N2C(=N)C(=S)N(c3cc(Cl)cc(Cl)c3)C2=O)cc1 | 24 | 21 | 23 | 0 | 0.049 | 6.25 (≈ 15.8 µM) | 0.78 (≈ 1.97 µM) | 6.25 (≈ 15.8 µM) | 6.25 (≈ 15.8 µM) | 0 | 3.4 | 25 | 6.25 (≈ 15.8 µM) | 20 | 0.018 | 25 | 0.031 | 0.029 | 26 | 19 | zone of inhibition at 5000 µg/disc (Micrococcus luteus [15]): 18 mm |
| COc1ccc(N2C(=N)C(=S)N(c3cc(OC)ccc3OC)C2=O)cc1 | 28 | 26 | 28 | 60.1 | 0.051 | 6.25 (≈ 16.8 µM) | 0.78 (≈ 2.1 µM) | 6.25 (≈ 16.8 µM) | 3.12 (≈ 8.4 µM) | 0 | 42 | 29 | 6.25 (≈ 16.8 µM) | 20 | 0.031 | 23 | 0.051 | 0.032 | 27 | 19 | zone of inhibition at 5000 µg/disc (Micrococcus luteus [15]): 17 mm |
